≈ marks a conversion by molar mass, not a printed value.
Key:
[1] = system: NCI/ADR-RES; experiment: Cytotoxicity against MCF-7/Adr cells.; assay type: functional, cell-based, Homo sapiens
Outline: (§1)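 MCF-7/Adr cells kept in RPMI with 10% heat-inactivated FCS and 1% pen/strep, plated at 15 000 cells/mL on poly(D-lysine)-coated plates, left overnight at 37 °C. Day 1: compound added in 95% ethanol (1% by volume). Incubated 6 more days, growth read by BCA protein assay (A570), normalized to vehicle wells, n = 4. IC50 from linear regression through three points spanning 50%; R value from that regression.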

[2] = Statistical significance of IC 50 values; Expressed as R value; assay type: ADME; outline: as §1
[3] = Bullaticin index relates the IC50 values by normalizing to the value of bullatacin for easy comparison.; assay type: ADME
Outline: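 Index is IC50 of each compound divided by bullatacin's IC50, from the same 6-day BCA protein growth assay in MCF-7/Adr cells, n = 4.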

Row | Structure (SMILES) | IC50 [1] | Activity [2] | Bullatacin index [3]
1 | CCCCCCCCCCCC[C@@H](O)[C@H](O)CC[C@H](O)[C@@H]1CC[C@@H](CCC[C@H](O)[C@@H](O)CC[C@@H](O)CC2=C[C@H](C)OC2=O)O1 | > 1 µg/mL | – | –
2 | CCCCCCCCCC[C@@H](O)[C@@H]1CC[C@H]([C@H](O)CC[C@H](O)[C@@H]2CC[C@@H](CCCCCCC[C@@H](O)CC3=C[C@H](C)OC3=O)O2)O1 [SYLVATICIN] | – | 0.94 | 2.76
3 | CC[C@]1(O)C[C@H]2CN(CCc3c([nH]c4ccccc34)[C@@](C(=O)OC)(c3cc4c(cc3OC)N(C=O)[C@H]3[C@@](O)(C(=O)OC)[C@H](OC(C)=O)[C@]5(CC)C=CCN6CC[C@]43[C@@H]65)C2)C1 [VINCRISTINE] | 2.93 µg/mL (≈ 3.55 µM) | 1 | 141.3
4 | CCCCCCCCCCCC[C@@H](O)[C@H]1CC[C@H]([C@H](O)CCCC[C@H](O)CCCCC[C@@H](O)CC2=C[C@H](C)OC2=O)O1 [ANNONACIN] | – | 0.99 | 4.19
5 | COc1cccc2c1C(=O)c1c(O)c3c(c(O)c1C2=O)C[C@@](O)(C(=O)CO)C[C@@H]3O[C@H]1C[C@H](N)[C@H](O)[C@H](C)O1 [DOXORUBICIN] | 5.37 µg/mL (≈ 9.88 µM) | 1 | 258.5
6 | CCCCCCCCCC[C@@H](O)[C@@H]1CC[C@@H]([C@@H]2CC[C@@H]([C@H](O)CCCCCCCCCC(O)CC3=CC(C)OC3=O)O2)O1 (stereo not given in full) [BULLATACIN] | 10.8 µg/mL (≈ 17.7 µM) | 0.97 | 1
7 | CCCCCCCCCCCC[C@@H](O)[C@H]1CC[C@H]([C@H]2CC[C@H]([C@H](O)CC[C@H](O)CCCCCCCCC3=C[C@H](C)OC3=O)O2)O1 | 1.4 µg/mL (≈ 2.2 µM) | 1 | 67.2
8 | CCCCCCCCCCCC[C@H](O)[C@@H](O)CC[C@H](O)[C@@H]1CC[C@@H](CCC[C@H](O)[C@@H](O)CC[C@@H](O)CC2=C[C@H](C)OC2=O)O1 | > 1 µg/mL | – | –
9 | CCCCCCCCCC[C@H](O)[C@H]1CC[C@H]([C@H](O)CC[C@H](O)[C@@H]2CC[C@@H](CCCCCCC[C@@H](O)CC3=C[C@H](C)OC3=O)O2)O1 [BULLATALICIN] | – | 0.98 | 4.72
10 | CCCCCCCCCCCCCC[C@@H](O)[C@H](O)CC[C@H](O)[C@@H]1CC[C@@H](CCCCC[C@@H](O)CC2=C[C@H](C)OC2=O)O1 [GIGANTETROCIN A] | – | 0.97 | 0.5
11 | CC[C@]1(O)C[C@@H]2CN(CCc3c([nH]c4ccccc34)[C@@](C(=O)OC)(c3cc4c(cc3OC)N(C)[C@H]3[C@@](O)(C(=O)OC)[C@H](OC(C)=O)[C@]5(CC)C=CCN6CC[C@]43[C@@H]65)C2)C1 [VINBLASTINE] | 390 µg/mL (≈ 481 µM) | 1 | 18.8
12 | CCCCCCCCCC[C@@H](O)[C@H]1CC[C@@H]([C@H]2CC[C@H]([C@H](O)CCCCCCCCCC[C@@H](O)CC3=C[C@H](C)OC3=O)O2)O1 [TRILOBACIN] | 59.9 µg/mL (≈ 96.2 µM) | 0.98 | 2.89
13 | CCCCCCCCCCCC/C=C\CC[C@@H](O)[C@H](O)CC[C@H](O)[C@@H]1CC[C@@H](CCCCC[C@@H](O)CC2=C[C@H](C)OC2=O)O1 | – | 0.98 | 5.26
14 | CCCCCCCCCCCC[C@@H](O)[C@H]1CC[C@H]([C@H]2CC[C@H]([C@H](O)CCCCCC[C@@H](O)CC3=C[C@H](C)OC3=O)O2)O1 | > 1 µg/mL | – | –
15 | CCCCCCCCCCCC[C@H](O)[C@H]1CC[C@H]([C@H]2CC[C@H]([C@H](O)CCCCCCCC[C@@H](O)CC3=C[C@H](C)OC3=O)O2)O1 [SQUAMOTACIN] | – | 1 | 6.79
16 | CCCCC[C@H](O)CCCC[C@H](O)[C@H]1CC[C@H]([C@H]2CC[C@H]([C@H](O)CCCCCCCCCCCCC3=C[C@H](C)OC3=O)O2)O1 [MOTRILIN] | – | 0.99 | 1.23

From ChEMBL document CHEMBL1130080, “Structure-activity relationships of diverse Annonaceous acetogenins against multidrug resistant human mammary adenocarcinoma (MCF-7/Adr) cells” (J Med Chem, 1997)
